Measured values published in the RNAGym collection of RNA variant scans (doi:10.1038/s41586-018-0170-7).

B1: tRNA (parent)
chain: GUUCCGUUGGCGUAAUGGUAACGCGUCUCCCUCCUAAGGAGAAGACUGCGGGUUCGAGUCCCGUACGGAACG

Variants of: B1
Experiment: yeast fitness, log relative to wild type (ln ratio); higher = fitter; tRNA-Arg(CCU), competitive growth, 37 C, 1 M NaCl
How it was run: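 Two independent transformations put a combinatorial tRNA-Arg(CCU) variant library on a HIS3 centromeric plasmid into BY4742 lacking the chromosomal gene. Pools were grown in SC-HIS at 30 °C for 4 generations, then in SC-HIS 1M NaCl at 37 °C for ~6.5 generations (~26.5 h), with three outputs taken per input. Fitness compares a genotype's generations with the wild type's as a natural log ratio. Those generations are OD-scaled log2 output/input frequencies, inverse-variance weighted across replicates, from 125 bp paired-end Illumina counts.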

Point of comparison: U2G G6A C27U A43C, “yeast fitness (ln)” value -0.0726. Against it:
- G1A U2G G6A A43C A70U — lower, -0.216
- G1A U2C C27U C46U A70G C71U — higher, -0.0196
- G1A U2G G6A C46U C71U — lower, -0.247
- G1A G6U C27U C46U C71U — lower, -0.239
- G1A U2G G6U C27U C46U C66U — lower, -0.271
- U2G G6A C27U C46U A69G — lower, -0.149
- G1A G6U C27U A69G A70G — lower, -0.379
- U2C A43C C46U A70G — higher, -0.00469
- U2G G6U C27U A43C C46U C66U A69G A70G — lower, -0.318
- G1A U2C G6A C27U A43C C46U C66U A69G A70G — lower, -0.0972
- G1A U2G G6A C71U — lower, -0.136
- U2G G6A C27U A43C C66A A69G A70U — lower, -0.301
- G6A C27U C46U A69G A70U C71U — lower, -0.331
- G1A U2G G6U C27U A43C C66U A70U C71U — lower, -0.429
- U2C G6A C27U C46U A69G A70U — lower, -0.152
- U2G G6A C27U A43C C46U A69G A70G — lower, -0.183
- U2G G6U C27U A43C C46U A69G — lower, -0.199
- U2C G6A C46U C66A A70U C71U — higher, -0.0695
- U2G G6U C66U A69G A70G — lower, -0.251
- G1A U2G G6A C27U A43C C66U A69G A70G — lower, -0.447
- U2C G6U C27U A43C A69G A70U C71U — lower, -0.513
- U2G C27U A43C C46U C66A A70U C71U — lower, -0.262
- G1A U2G G6U A43C C46U C71U — lower, -0.335
- G1A U2C C27U A43C C46U A70G C71U — higher, -0.012
- G6U C27U A43C C46U A69G — lower, -0.268
- G1A G6U A43C C66U A70U — lower, -0.212
- C46U C66A C71U — higher, -0.0724
- U2C G6A A43C C66U C71U — lower, -0.115
- A43C C46U C66A A69G A70G C71U — lower, -0.103
- U2C A43C C46U C66A A69G A70U C71U — lower, -0.374
- G1A U2G G6A C46U C66U A69G A70G — lower, -0.18
- G1A U2G C46U C66U C71U — lower, -0.117
- U2G C27U A43C A69G A70G C71U — lower, -0.204
- U2G G6A C27U C46U C71U — lower, -0.128
- G1A G6A C27U C46U C66U — lower, -0.421
- U2G C27U C66U A69G A70U C71U — lower, -0.433
- G1A C27U A43C C46U A69G — lower, -0.116
- G1A U2G G6A C27U C66U A69G A70G C71U — lower, -0.402
- U2G G6U C66A C71U — lower, -0.108
- G1A U2C G6A A43C C46U C66U A69G A70G — lower, -0.232
- U2C A43C C71U — lower, -0.168
- G1A U2G C27U C66U — lower, -0.174
- U2G G6A C46U C66U C71U — lower, -0.082
- U2C G6A C27U A69G A70U C71U — lower, -0.309
- G1A U2G G6U C46U C66U A69G A70G — lower, -0.347
- C46U C66U A69G A70G — lower, -0.216
- G1A U2C G6U C46U C66U A69G A70G — lower, -0.183
- G6U C27U A69G A70U — lower, -0.214
- G6U C46U A69G C71U — lower, -0.194
- U2G G6U C27U C46U — lower, -0.1
- C27U A43C A69G C71U — lower, -0.44
- G1A U2G C27U C66A A69G A70U C71U — lower, -0.342
- G1A G6U C27U A43C C46U A70U — lower, -0.346
- G1A G6A A43C A69G A70U — lower, -0.224
- G6U C27U C66A A69G A70G — lower, -0.35
- U2G G6A A43C C46U C66U A70G C71U — lower, -0.149
- G1A U2G G6A A69G C71U — lower, -0.244
- G1A U2G A43C C66U A70G — lower, -0.214
- A43C C66U A69G A70G C71U — lower, -0.22
- G1A U2G C46U C66A C71U — lower, -0.0962
- G1A C71U — higher, -0.0163
- U2C G6A A43C C66U A69G A70U — lower, -0.232
- C27U A43C C46U C66U A69G C71U — lower, -0.361
- U2G A43C C46U A69G A70G — lower, -0.174
- G6A C27U C46U A69G A70G C71U — lower, -0.219
- G1A U2G G6U C27U A43C C46U C66A A70U C71U — lower, -0.626
- G1A C27U A43C C66A A70G C71U — lower, -0.35
- U2G G6U A43C C66U A69G A70G C71U — lower, -0.411
- U2G G6A C27U C46U A70G — lower, -0.0986
- G1A G6A C66U A69G A70U — lower, -0.102
- U2C G6U C27U A70G C71U — lower, -0.309
- G1A U2G G6U C27U C46U C66A A70G C71U — lower, -0.239
- G1A G6A C46U A69G C71U — lower, -0.252
- G1A C27U A43C C66A A69G A70G C71U — lower, -0.427
- U2G G6U C27U A43C C46U C66A A70G C71U — lower, -0.197
- U2G G6A C27U A43C C46U A69G C71U — lower, -0.22
- G1A U2G G6U C27U A43C C46U C66U A69G A70U — lower, -0.451
- U2G G6U A43C C46U C66U C71U — lower, -0.309
- G1A U2C G6A — higher, 0.00615
- G1A U2G C27U C66U A69G A70U C71U — lower, -0.511
- U2G A43C C66U A70U — lower, -0.268
- C27U — higher, -0.0106
- G1A C27U A43C C66A A70U C71U — lower, -0.423
